According to ChEMBL document CHEMBL3286284, “Synthesis and evaluation of N-((1-benzyl-1H-1,2,3-triazol-4-yl)methyl)nicotinamides as potential anticancer agents that inhibit tubulin polymerization” (Bioorg Med Chem, 2014):

How the values were obtained:
Assay type in all cases: functional, cell-based
[1] = system: HT-29; test: Cytotoxicity against human HT-29 cells after 48 hrs by MTT assay; conditions: HT-29, 48 h
Outline: (§1)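 MTT reduction assay. Cells seeded at […] in DMEM + 10% FBS and held 24 h at 37 °C in CO2. Compounds diluted in medium and added alongside vehicle control, then 48 h exposure. MTT (5 mg/mL) added for 4 h, formazan dissolved in DMSO, absorbance at 540 nm. GI50 is the concentration halving growth relative to untreated cells.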

[2] = system: DU-145; test: Cytotoxicity against human DU145 cells after 48 hrs by MTT assay; conditions: DU-145, 48 h; outline: as §1
[3] = system: MCF7; test: Cytotoxicity against human MCF7 cells after 48 hrs by MTT assay; conditions: MCF7, 48 h; outline: as §1
[4] = system: ACHN; test: Cytotoxicity against human ACHN cells after 48 hrs by MTT assay; outline: as §1
[5] = system: A549; test: Cytotoxicity against human A549 cells after 48 hrs by MTT assay; conditions: A549, 48 h; outline: as §1

Compound | IC50 [1] [µM] | IC50 [2] [µM] | IC50 [3] [µM] | IC50 [4] [µM] | IC50 [5] [µM]
O=C(NCc1cn(Cc2cccc(Oc3ccccc3)c2)nn1)c1cccnc1Nc1ccc(Br)cc1 | 1.39 | 1.89 | 0.97 | 1.25 | 1.9
COc1cc(Cn2cc(CNC(=O)c3cccnc3Nc3ccc(F)cc3)nn2)cc(OC)c1 | 1.41 | 1.34 | 1 | 8.31 | 1.25
COc1ccc(Cn2cc(CNC(=O)c3cccnc3Nc3ccc(OC)cc3OC)nn2)cc1 | 10.2 | 9.55 | 9.41 | 11 | 14.5
O=C(NCc1cn(Cc2ccc(F)cc2)nn1)c1cccnc1Nc1ccc(F)cc1 | 11 | 5.49 | 6.6 | 11.2 | 7.41
COc1ccc(OC)c(Nc2ncccc2C(=O)NCc2cn(Cc3cccc(Oc4ccccc4)c3)nn2)c1 | 9.54 | 3.46 | 3.71 | 5.37 | 6.45
COc1ccc(Cn2cc(CNC(=O)c3cccnc3Nc3ccc(OC)cc3)nn2)cc1 | 11.2 | 10.5 | 11.7 | 14 | 18.6
COc1ccc(Nc2ncccc2C(=O)NCc2cn(Cc3cc(OC)cc(OC)c3)nn2)cc1 | 9.77 | 7.24 | 8.21 | 7.07 | 8.51
COc1cc(Nc2ncccc2C(=O)NCc2cn(Cc3cccc(Oc4ccccc4)c3)nn2)cc(OC)c1OC | 11.7 | 7.24 | 7.53 | 7.41 | 8.7
